Data: ChEMBL document CHEMBL3259704, “Second generation steroidal 4-aminoquinolines are potent, dual-target inhibitors of the botulinum neurotoxin serotype A metalloprotease and P. falciparum malaria” (J Med Chem, 2014)

Legend:
Plasmodium falciparum [1] = experiment: Antimalarial activity against CQ, MFQ-resistant Plasmodium falciparum TM91C235 clone Southeast asian isolate assessed as inhibition of parasite proliferation by MSF assay; format: functional, organism-based
Outline: (§1)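 SYBR Green I fluorescence (MSF) microtiter drug-sensitivity assay: malarial DNA content is the measure of in vitro parasite proliferation. Resistance index is the IC90 ratio of the resistant strain to D6.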

[2] = biological target: Botulinum neurotoxin type A (Clostridium botulinum) (UniProt P0DPI0); experiment: Inhibition of Clostridium botulinum recombinant BoNT/A light chain using N-terminal acetylated, C-terminal aminated SNAP-25 (187-203) as substrate at 20 uM by reverse-phase HPLC analysis
Sequence of Botulinum neurotoxin type A (Clostridium botulinum) (P0DPI0 2-448 limits assumed): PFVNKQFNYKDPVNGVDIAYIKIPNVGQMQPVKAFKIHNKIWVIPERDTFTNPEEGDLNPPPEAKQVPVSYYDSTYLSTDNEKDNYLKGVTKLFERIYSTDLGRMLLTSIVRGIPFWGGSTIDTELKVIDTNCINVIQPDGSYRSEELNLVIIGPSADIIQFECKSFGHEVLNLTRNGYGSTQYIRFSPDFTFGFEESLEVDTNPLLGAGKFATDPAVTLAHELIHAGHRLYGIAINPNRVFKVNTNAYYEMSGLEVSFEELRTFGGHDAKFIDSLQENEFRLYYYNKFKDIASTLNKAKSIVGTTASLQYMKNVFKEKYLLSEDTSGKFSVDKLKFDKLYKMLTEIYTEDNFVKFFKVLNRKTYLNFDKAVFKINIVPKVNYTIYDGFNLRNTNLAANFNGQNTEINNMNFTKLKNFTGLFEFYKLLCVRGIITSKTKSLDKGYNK
Outline: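 Recombinant BoNT/A LC with SNAP-25 187–203 peptide substrate in 40 mM HEPES–0.05% Tween, pH 7.3, with 0.5 mg/mL BSA and 50 μM excess Zn, at 37 °C. Quenched with TFA; reverse-phase HPLC product/substrate peak areas give percent inhibition, run in duplicate.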

[3] = Selectivity index, ratio of IC50 for human HepG2 cells to IC50 for CQ-resistant, MFQ-susceptible Plasmodium falciparum W2 clone Indochina 1 isolate; format: toxicity, cell-based; settings: read-out: Ratio IC50
Plasmodium falciparum [4] = experiment: Antimalarial activity against CQ-resistant, MFQ-susceptible Plasmodium falciparum W2 clone Indochina 1 isolate assessed as inhibition of parasite proliferation by MSF assay; format: functional, organism-based; outline: as §1
[5] = Selectivity index, ratio of IC50 for human HepG2 cells to IC50 for CQ, MFQ-resistant Plasmodium falciparum TM91C235 clone Southeast asian isolate; format: toxicity, cell-based; settings: read-out: Ratio IC50
[6] = Selectivity index, ratio of IC50 for human HepG2 cells to IC50 for CQ, MFQ-susceptible Plasmodium falciparum D6 clone Sierra 1/UNC isolate; format: toxicity, cell-based; settings: read-out: Ratio IC50
Plasmodium falciparum [7] = experiment: Antimalarial activity against CQ, MFQ-susceptible Plasmodium falciparum D6 clone Sierra 1/UNC isolate assessed as inhibition of parasite proliferation by MSF assay; format: functional, organism-based; outline: as §1
HepG2 = experiment: Cytotoxicity against human HepG2 cells assessed as cell viability after 48 hrs by MTT assay; format: cell-based; settings: HepG2, 48 h
Plasmodium falciparum [8] = experiment: Resistance index, ratio of IC90 for CQ-resistant, MFQ-susceptible Plasmodium falciparum W2 clone Indochina 1 isolate to IC90 for CQ, MFQ-susceptible Plasmodium falciparum D6 clone Sierra 1/UNC isolate; format: functional; outline: as §1
[9] = biological target: Botulinum neurotoxin type A (Clostridium botulinum, UniProt P0DPI0); experiment: Inhibition of Clostridium botulinum recombinant BoNT/A light chain using N-terminal acetylated, C-terminal aminated SNAP-25 (187-203) as substrate by reverse-phase HPLC analysis
Sequence of Botulinum neurotoxin type A (P0DPI0 2-448 limits assumed): as above
Outline: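 Same HPLC LC cleavage assay (pH 7.3 HEPES/Tween, BSA, excess Zn, 37 °C). […] Ki comes from velocity versus substrate at several inhibitor levels, globally fit to a competitive model.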

Plasmodium falciparum [10] = experiment: Resistance index, ratio of IC90 for CQ, MFQ-resistant Plasmodium falciparum TM91C235 clone Southeast asian isolate to IC90 for CQ, MFQ-susceptible Plasmodium falciparum D6 clone Sierra 1/UNC isolate; format: functional; outline: as §1

Compound | IC50 (Plasmodium falciparum [1]) | inhibition [2] | selectivity ratio [3] | IC50 (Plasmodium falciparum [4]) | selectivity ratio [5] | selectivity ratio [6] | IC50 (Plasmodium falciparum [7]) | IC50 (HepG2) | IC90 (Plasmodium falciparum [1]) | Ratio (Plasmodium falciparum [8]) | IC90 (Plasmodium falciparum [4]) | IC50 [9] | IC90 (Plasmodium falciparum [7]) | Ratio (Plasmodium falciparum [10]) | Ki [9]
CC(=O)O[C@H]1C[C@H]2[C@@H]([C@H](OC(C)=O)C[C@@H]3CC(=O)CC[C@@]32C)[C@@H]2CC[C@H]([C@H](C)CCCNCCCCCCNc3ccnc4cc(Cl)ccc34)[C@@]12C | 51.6 nM | 77.2% | 30 | 42.1 nM | 25 | 27 | 47.5 nM | 1280 nM | – | – | – | – | – | – | –
CC(=O)O[C@H]1C[C@H]2[C@@H]([C@H](OC(C)=O)C[C@@H]3C[C@H](N)CC[C@@]32C)[C@@H]2CC[C@H]([C@H](C)CCCN(CCCNc3ccnc4cc(Cl)ccc34)CCC[C@@H](C)[C@H]3CC[C@H]4[C@@H]5[C@H](OC(C)=O)C[C@@H]6C[C@H](N)CC[C@]6(C)[C@H]5C[C@H](OC(C)=O)[C@]34C)[C@@]12C | 297 nM | 92.8% | 10 | 218 nM | 7 | 9 | 245 nM | 2130 nM | 313 nM | 1.29 | 414 nM | 630 nM | 321 nM | 0.97 | –
N=C(N)c1ccc(Oc2ccc(-c3cc4ccc(C(=N)N)cc4[nH]3)cc2)cc1 | – | – | – | – | – | – | – | – | – | – | – | 2620 nM | – | – | –
CC(=O)O[C@H]1C[C@H]2[C@@H]([C@H](OC(C)=O)C[C@@H]3CC(=O)CC[C@@]32C)[C@@H]2CC[C@H]([C@H](C)CCCNCCCCNc3ccnc4cc(Cl)ccc34)[C@@]12C | 214 nM | 81.5% | 7 | 175 nM | 6 | 6 | – | 1230 nM | – | – | – | – | – | – | –
CC(=O)O[C@H]1C[C@H]2[C@@H]([C@H](OC(C)=O)C[C@@H]3C[C@H](NC(=O)OC(C)(C)C)CC[C@@]32C)[C@@H]2CC[C@H]([C@H](C)CCCN(C)CCCNc3ccnc4cc(Cl)ccc34)[C@@]12C | – | 59.6% | – | – | – | – | – | – | – | – | – | 6620 nM | – | – | –
CC(=O)O[C@H]1C[C@H]2[C@@H]([C@H](OC(C)=O)C[C@@H]3C[C@H](NC(=O)OC(C)(C)C)CC[C@@]32C)[C@@H]2CC[C@H]([C@H](C)CCCN(CCCNc3ccnc4cc(Cl)ccc34)CCC[C@@H](C)[C@H]3CC[C@H]4[C@@H]5[C@H](OC(C)=O)C[C@@H]6C[C@H](NC(=O)OC(C)(C)C)CC[C@]6(C)[C@H]5C[C@H](OC(C)=O)[C@]34C)[C@@]12C | 369 nM | 6.42% | 96 | – | 96 | 96 | – | 35400 nM | – | – | – | – | – | – | –
CC(=O)O[C@H]1C[C@H]2[C@@H]([C@H](OC(C)=O)C[C@@H]3C[C@@H](NCCCCCCNc4ccnc5cc(Cl)ccc45)CC[C@@]32C)[C@@H]2CC[C@H]([C@H](C)CCCNCCCCCCNc3ccnc4cc(Cl)ccc34)[C@@]12C | – | 89.6% | – | – | – | – | – | – | – | – | – | – | – | – | 389 nM
CC(=O)O[C@H]1C[C@H]2[C@@H]([C@H](OC(C)=O)C[C@@H]3C[C@H](NS(C)(=O)=O)CC[C@@]32C)[C@@H]2CC[C@H]([C@H](C)CCCNCCNc3ccnc4cc(Cl)ccc34)[C@@]12C | 26.4 nM | 74.4% | 131 | 44.6 nM | 222 | 301 | 19.4 nM | 5850 nM | 45.6 nM | 1.34 | 71.1 nM | 5090 nM | 53 nM | 0.86 | –
CC(=O)O[C@@H]1CC[C@@]2(C)[C@@H](C1)C[C@@H](OC(C)=O)[C@@H]1[C@@H]2C[C@H](OC(C)=O)[C@]2(C)[C@@H]([C@H](C)CCCNCCNc3ccnc4cc(Cl)ccc34)CC[C@@H]12 | – | 74% | – | – | – | – | – | – | 77.9 nM | – | 32.5 nM | 3800 nM | 34.2 nM | – | 6990 nM
CC(=O)O[C@H]1C[C@H]2[C@@H]([C@H](OC(C)=O)C[C@@H]3C[C@H](NCCCCCCNc4ccnc5cc(Cl)ccc45)CC[C@@]32C)[C@@H]2CC[C@H]([C@H](C)CCCNCCCCNc3ccnc4cc(Cl)ccc34)[C@@]12C | – | 93.7% | – | – | – | – | – | – | – | – | – | – | – | – | 300 nM
CC(=O)O[C@H]1C[C@H]2[C@@H]([C@H](OC(C)=O)C[C@@H]3C[C@H](N)CC[C@@]32C)[C@@H]2CC[C@H]([C@H](C)CCCN(C)CCCNc3ccnc4cc(Cl)ccc34)[C@@]12C | 100 nM | 81.4% | 45 | 110 nM | 50 | 44 | 112 nM | 4970 nM | 128 nM | 1.02 | 153 nM | 1130 nM | 150 nM | 0.85 | –
Clc1ccc2c(NCCNC34CC5CC(CC(C5)C3)C4)ccnc2c1 | – | – | – | – | – | – | – | – | – | – | – | 11800 nM | – | – | –
CC(=O)O[C@@H]1CC[C@@]2(C)[C@@H](C1)C[C@@H](OC(C)=O)[C@@H]1[C@@H]2C[C@H](OC(C)=O)[C@]2(C)[C@@H]([C@H](C)CCCNCCCCCCNc3ccnc4cc(Cl)ccc34)CC[C@@H]12 | 104 nM | 83.3% | 47 | 56.4 nM | 25 | 29 | 91 nM | 2640 nM | – | – | – | – | – | – | –
CCN(CC)CCCC(C)Nc1ccnc2cc(Cl)ccc12 (centres undefined) [CHLOROQUINE] | – | 6.51% | – | – | – | – | – | – | 373 nM | – | 698 nM | – | 16.1 nM | – | –
CC(=O)O[C@H]1C[C@H]2[C@@H]([C@H](OC(C)=O)C[C@@H]3C[C@H](NCCCCCCNc4ccnc5cc(Cl)ccc45)CC[C@@]32C)[C@@H]2CC[C@H]([C@H](C)CCCNCCCCCCNc3ccnc4cc(Cl)ccc34)[C@@]12C | – | 95.5% | – | – | – | – | – | – | – | – | – | – | – | – | 285 nM
CC(=O)O[C@@H]1CC[C@@]2(C)[C@@H](C1)C[C@@H](OC(C)=O)[C@@H]1[C@@H]2C[C@H](OC(C)=O)[C@]2(C)[C@@H]([C@H](C)CCCNCCCCNc3ccnc4cc(Cl)ccc34)CC[C@@H]12 | 54.5 nM | 69% | 107 | 23.9 nM | 47 | 55 | 46.5 nM | 2560 nM | – | – | – | – | – | – | –
CC(=O)O[C@H]1C[C@H]2[C@@H]([C@H](OC(C)=O)C[C@@H]3C[C@H](O)CC[C@@]32C)[C@@H]2CC[C@H]([C@H](C)CCCNCCCCNc3ccnc4cc(Cl)ccc34)[C@@]12C | 56.3 nM | 80.8% | 47 | 33.8 nM | 28 | 30 | 52.1 nM | 1580 nM | – | – | – | – | – | – | –
CC(=O)O[C@H]1C[C@H]2[C@@H]([C@H](OC(C)=O)C[C@@H]3C[C@@H](NCCCCNc4ccnc5cc(Cl)ccc45)CC[C@@]32C)[C@@H]2CC[C@H]([C@H](C)CCCNCCCCNc3ccnc4cc(Cl)ccc34)[C@@]12C | – | 96.7% | – | – | – | – | – | – | – | – | – | – | – | – | 300 nM
CC(=O)O[C@H]1C[C@H]2[C@@H]([C@H](OC(C)=O)C[C@@H]3C[C@H](O)CC[C@@]32C)[C@@H]2CC[C@H]([C@H](C)CCCNCCCCCCNc3ccnc4cc(Cl)ccc34)[C@@]12C | 40.6 nM | 62.9% | 60 | 33.9 nM | 50 | 56 | 36.6 nM | 2040 nM | – | – | – | – | – | – | –
CC(=O)O[C@H]1C[C@H]2[C@@H]([C@H](OC(C)=O)C[C@@H]3C[C@H](NC(=O)OC(C)(C)C)CC[C@@]32C)[C@@H]2CC[C@H]([C@H](C)CCCNCCCNc3ccnc4cc(Cl)ccc34)[C@@]12C | – | 74.9% | – | – | – | – | – | – | – | – | – | 3240 nM | – | – | –
CC(=O)O[C@H]1C[C@H]2[C@@H]([C@H](OC(C)=O)C[C@@H]3C[C@@H](NCCCCCCNc4ccnc5cc(Cl)ccc45)CC[C@@]32C)[C@@H]2CC[C@H]([C@H](C)CCCNCCCCNc3ccnc4cc(Cl)ccc34)[C@@]12C | – | 95.4% | – | – | – | – | – | – | – | – | – | – | – | – | 103 nM
C[C@@H]1CC[C@H]2[C@@H](C)C(=O)O[C@@H]3O[C@@]4(C)CC[C@@H]1[C@]32OO4 [ARTEMISININ] | 13.4 nM | – | – | 6.7 nM | – | – | 9 nM | – | 17.4 nM | 0.9 | 11.5 nM | – | 12.8 nM | 1.36 | –
